Measured values taken from ChEMBL document CHEMBL1131480, “Novel antipsychotic agents with dopamine autoreceptor agonist properties: synthesis and pharmacology of 7-[4-(4-phenyl-1-piperazinyl)butoxy]-3,4-dihydro-2(1H)-quinolinone derivatives” (1998).
Each block holds one compound with its values, some of them ahead of it. Active and inactive are the calls of the source. The rule behind the calls is not given here.

Key:
Mus musculus [1] = organism: Mus musculus; assay: post-synaptic DA receptor antagonist activity was evaluated by inhibition of the apomorphine-induced stereotyped behavior in mice. inactive at single given dose; format: functional
Method in brief: (§1)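 Overnight-fasted mice (16-20 h), groups of 10, given compound orally 1 h before apomorphine 1.5 mg/kg sc in 0.9% saline. Stereotypy observed for 1 min every 10 min over 40 min, starting 20 min post-apomorphine, scored by a published scale. ED50 with 95% confidence limits by linear regression, µmol/kg po.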

[2] = system: Dopamine D2 receptor (Mus musculus); assay: post-synaptic dopamine […] antagonist activity evaluated by inhibition of the apomorphine-induced stereotyped behavior in mice.
[3] = target: T1, Alpha-1 adrenergic receptor (Mus musculus) (UniProt P97714+P97717+P97718); assay: Inhibition of noradrenaline lethal effects in mice as alpha-1 induced adrenoceptor antagonist activity; format: functional
Rattus norvegicus [4] = organism: Rattus norvegicus; assay: Inhibition of the GBL-induced increase in DOPA synthesis in rats.
Mus musculus [5] = organism: Mus musculus; assay: Inhibition of the GBL-induced increase in DOPA accumulation in mice(DA auto receptor agonist activity); format: functional
[6] = ratio between ED50 values of DA receptor antagonist activity and catalepsy.; format: functional
Rattus norvegicus [7] = organism: Rattus norvegicus; assay: Inhibition of the APO-induced stereotyped behavior in rats.
[8] = target: T1, Alpha-1 adrenergic receptor (Mus musculus); assay: Inhibition of the lethal effects of noradrenaline in mice (alpha-1 induced adrenoceptor antagonist activity); format: functional
Mus musculus [9] = organism: Mus musculus; assay: Induction of catalepsy in mice.; format: functional
Rattus norvegicus [10] = organism: Rattus norvegicus; assay: Inhibition of the APO-induced stereotyped behavior in rats
Mus musculus [11] = organism: Mus musculus; assay: Inhibition of the GBL-induced increase in DOPA accumulation in mice(DA auto receptor agonist activity); IA = inactive; format: functional, organism-based
Mus musculus [12] = organism: Mus musculus; assay: Inhibition of the GBL-induced increase in DOPA synthesis in mice; IA = inactive; format: functional, organism-based
Mus musculus [13] = organism: Mus musculus; assay: Induction of catalepsy in mice; format: functional
Mus musculus [14] = organism: Mus musculus; assay: post-synaptic DA receptor antagonist activity was evaluated by inhibition of the apomorphine-induced stereotyped behavior in mice. inactive at below given dose; format: functional; method in brief: as §1
Mus musculus [15] = organism: Mus musculus; assay: post-synaptic DA receptor antagonist activity was evaluated by inhibition of the apomorphine-induced stereotyped behavior in mice. 51% inhibition at single given dose.; format: functional; method in brief: as §1
Mus musculus [16] = organism: Mus musculus; assay: post-synaptic DA receptor antagonist activity was evaluated by inhibition of the apomorphine-induced stereotyped behavior in mice. 49% inhibition at single given dose; format: functional; method in brief: as §1

T1 sequence (P97714 whole entry, looked up): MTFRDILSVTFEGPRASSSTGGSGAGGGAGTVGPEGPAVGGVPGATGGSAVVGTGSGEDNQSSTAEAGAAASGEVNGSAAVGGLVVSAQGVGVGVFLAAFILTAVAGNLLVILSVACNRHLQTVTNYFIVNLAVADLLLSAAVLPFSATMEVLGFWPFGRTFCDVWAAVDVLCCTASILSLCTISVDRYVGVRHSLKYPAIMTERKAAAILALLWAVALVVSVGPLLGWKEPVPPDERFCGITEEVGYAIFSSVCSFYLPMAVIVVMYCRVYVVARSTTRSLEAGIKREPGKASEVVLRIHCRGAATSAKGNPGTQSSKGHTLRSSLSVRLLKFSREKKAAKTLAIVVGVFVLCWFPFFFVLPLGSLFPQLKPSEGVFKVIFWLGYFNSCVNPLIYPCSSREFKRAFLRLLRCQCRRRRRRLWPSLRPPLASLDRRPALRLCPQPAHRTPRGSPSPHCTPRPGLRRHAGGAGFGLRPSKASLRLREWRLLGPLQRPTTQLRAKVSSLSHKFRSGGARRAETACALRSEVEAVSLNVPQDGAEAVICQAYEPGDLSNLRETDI
T1 sequence (P97717 whole entry, looked up): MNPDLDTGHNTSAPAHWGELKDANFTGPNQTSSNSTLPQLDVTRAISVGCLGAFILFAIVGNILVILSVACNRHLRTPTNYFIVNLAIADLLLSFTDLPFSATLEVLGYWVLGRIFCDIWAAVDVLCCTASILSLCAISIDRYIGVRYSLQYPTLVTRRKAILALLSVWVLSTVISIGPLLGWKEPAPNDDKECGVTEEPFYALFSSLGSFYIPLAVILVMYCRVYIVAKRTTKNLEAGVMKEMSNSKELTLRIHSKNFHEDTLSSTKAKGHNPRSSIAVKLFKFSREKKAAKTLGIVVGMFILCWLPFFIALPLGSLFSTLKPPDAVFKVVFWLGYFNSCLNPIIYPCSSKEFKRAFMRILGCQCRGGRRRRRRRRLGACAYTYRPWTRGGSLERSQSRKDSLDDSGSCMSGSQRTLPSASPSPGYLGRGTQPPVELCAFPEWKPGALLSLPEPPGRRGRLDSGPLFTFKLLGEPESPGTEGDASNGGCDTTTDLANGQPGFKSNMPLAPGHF
T1 sequence (P97718 whole entry, looked up): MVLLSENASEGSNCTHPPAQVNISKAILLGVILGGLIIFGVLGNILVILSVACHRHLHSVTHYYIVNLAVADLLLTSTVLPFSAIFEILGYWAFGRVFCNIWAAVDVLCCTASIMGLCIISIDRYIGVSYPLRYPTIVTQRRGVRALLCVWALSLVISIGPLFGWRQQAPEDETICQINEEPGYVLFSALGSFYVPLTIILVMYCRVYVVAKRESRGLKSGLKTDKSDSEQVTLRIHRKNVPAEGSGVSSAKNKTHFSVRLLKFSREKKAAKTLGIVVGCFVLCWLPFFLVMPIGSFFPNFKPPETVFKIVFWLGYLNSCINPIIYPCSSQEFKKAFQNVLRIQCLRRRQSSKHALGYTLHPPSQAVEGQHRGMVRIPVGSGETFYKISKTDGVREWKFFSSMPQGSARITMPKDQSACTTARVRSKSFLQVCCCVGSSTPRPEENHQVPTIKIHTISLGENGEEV

SMILES: O=C1CCc2ccc(OCCCCN3CCN(c4ccc(Cl)c(Cl)c4)CC3)cc2N1
ED50 (Mus musculus [1]; read-out: ED50): > 7 µmol/kg

ED50 [2]: 26 µmol/kg
SMILES: Cc1cccc(N2CCN(CCCOc3ccc4c(c3)NC(=O)CC4)CC2)c1C

ED50 [2]: 41.3 µmol/kg
SMILES: Cc1cccc(N2CCN(CCCOc3ccc4ccc(O)nc4c3)CC2)c1C
ED50 [3]: 151 µmol/kg
ED50 (Rattus norvegicus [4]): 15.1 µmol/kg
ED50 (Mus musculus [5]): 3.5 µmol/kg
Ratio [6]: > 1.4
ED50 (Rattus norvegicus [7]): 1860 µmol/kg

SMILES: Cc1cccc(N2CCN(CCCCOc3ccc4c(c3)NC(=O)CC4)CC2)c1Cl
ED50 [8]: > 150 µmol/kg
ED50 (Mus musculus [9]): 1.4 µmol/kg
ED50 (Mus musculus [5]): > 23 µmol/kg

ED50 (Mus musculus [11]): inactive
SMILES: CN(C)CCCN1c2ccccc2Sc2ccc(Cl)cc21 [CHLORPROMAZINE]
ED50 (Rattus norvegicus [10]): 28.4 µmol/kg
ED50 [3]: 19.7 µmol/kg
ED50 (Mus musculus [12]): inactive

ED50 [2]: 3.4 µmol/kg
SMILES: Cc1cccc(N2CCN(CCCCOc3ccc4ccc(O)nc4c3)CC2)c1C
ED50 [8]: > 156 µmol/kg
ED50 (Mus musculus [13]): 10.5 µmol/kg
ED50 (Mus musculus [5]): 3.9 µmol/kg
Ratio [6]: 3.1

SMILES: CCOc1ccccc1N1CCN(CCCCOc2ccc3c(c2)NC(=O)CC3)CC1
ED50 [3]: 7 µmol/kg
ED50 (Mus musculus [13]): 4.4 µmol/kg
ED50 (Mus musculus [5]): 0.65 µmol/kg

SMILES: CC(=O)Nc1cccc(N2CCN(CCCCOc3ccc4c(c3)NC(=O)CC4)CC2)c1C
ED50 (Mus musculus [14]): > 25 µmol/kg

SMILES: Cc1cc(Br)ccc1N1CCN(CCCCOc2ccc3c(c2)NC(=O)CC3)CC1
ED50 (Mus musculus [15]): 21 µmol/kg

SMILES: Cc1ccc(N2CCN(CCCCOc3ccc4c(c3)NC(=O)CC4)CC2)cc1Cl
ED50 (Mus musculus [14]): > 7 µmol/kg

SMILES: O=C1CCc2c(cccc2OCCCCN2CCN(c3cccc(Cl)c3Cl)CC2)N1
ED50 (Mus musculus [1]; read-out: ED50): > 22 µmol/kg

SMILES: O=C1CCc2ccc(OCCCCN3CCN(c4c(Cl)cccc4Cl)CC3)cc2N1
ED50 (Mus musculus [1]; read-out: ED50): > 7 µmol/kg

ED50 [2]: 2.1 µmol/kg
SMILES: Cc1c(Br)cccc1N1CCN(CCCCOc2ccc3ccc(O)nc3c2)CC1

ED50 [2]: 4.1 µmol/kg
SMILES: Cc1c(C#N)cccc1N1CCN(CCCCOc2ccc3c(c2)NC(=O)CC3)CC1

ED50 [2]: 0.7 µmol/kg
SMILES: Cc1c(N2CCN(CCCCOc3ccc4c(c3)NC(=O)CC4)CC2)cccc1[N+](=O)[O-]
ED50 [3]: > 146 µmol/kg
ED50 (Mus musculus [13]): 5.9 µmol/kg
ED50 (Mus musculus [5]): > 23 µmol/kg
Ratio [6]: 8.7

SMILES: O=C1CCc2ccc(OCCCCN3CCN(c4ccccc4)CC3)cc2N1
ED50 (Mus musculus [14]): > 28 µmol/kg

SMILES: Cc1c(Cl)cccc1N1CCN(CCCCCOc2ccc3c(c2)NC(=O)CC3)CC1
ED50 (Mus musculus [14]): > 23 µmol/kg

ED50 (Mus musculus [11]): inactive
SMILES: O=C(CCCN1CCC(O)(c2ccc(Cl)cc2)CC1)c1ccc(F)cc1 [HALOPERIDOL]
ED50 (Rattus norvegicus [10]): 1.1 µmol/kg
ED50 [3]: > 341 µmol/kg
ED50 (Mus musculus [13]): 0.9 µmol/kg
ED50 (Mus musculus [12]): inactive

SMILES: O=C1CCc2ccc(OCCCCN3CCN(c4cc(Cl)cc(Cl)c4)CC3)cc2N1
ED50 [8]: > 256 µmol/kg
ED50 (Mus musculus [5]): > 22 µmol/kg

SMILES: Cc1c(Br)cccc1N1CCN(CCCCOc2ccc3c(c2)NC(=O)CC3)CC1
ED50 (Mus musculus [5]): 1.3 µmol/kg

SMILES: O=C1CCc2ccc(OCCCCN3CCN(c4cc(Cl)cc(Cl)c4Cl)CC3)cc2N1
ED50 [3]: > 265 µmol/kg
ED50 (Mus musculus [5]): > 21 µmol/kg

SMILES: Nc1ccccc1N1CCN(CCCCOc2ccc3c(c2)NC(=O)CC3)CC1
ED50 (Mus musculus [1]; read-out: ED50): > 25 µmol/kg

ED50 [2]: 0.24 µmol/kg
SMILES: CCOc1ccccc1N1CCN(CCCCOc2ccc3ccc(O)nc3c2)CC1
ED50 [8]: > 127 µmol/kg
ED50 (Mus musculus [5]): > 20 µmol/kg

SMILES: O=C1CCc2cc(OCCCCN3CCN(c4cccc(Cl)c4Cl)CC3)ccc2N1
ED50 (Mus musculus [14]): > 22 µmol/kg

SMILES: Cc1c(O)cccc1N1CCN(CCCCOc2ccc3c(c2)NC(=O)CC3)CC1
ED50 (Mus musculus [1]; read-out: ED50): > 8 µmol/kg

SMILES: O=C1CCc2ccc(OCCCCN3CCN(c4ccc(Cl)cc4Cl)CC3)cc2N1
ED50 (Mus musculus [14]): > 7 µmol/kg

SMILES: Cc1ccc(Cl)cc1N1CCN(CCCCOc2ccc3c(c2)NC(=O)CC3)CC1
ED50 (Mus musculus [14]): > 23 µmol/kg

SMILES: O=C1CCc2ccc(OCCCCN3CCN(c4cccc(Cl)c4Cl)CC3)cc2N1 [ARIPIPRAZOLE]
ED50 [8]: > 286 µmol/kg
ED50 (Rattus norvegicus [10]): 11.8 µmol/kg
ED50 (Rattus norvegicus [4]): 6.9 µmol/kg
ED50 (Mus musculus [5]): 5.1 µmol/kg
ED50 (Mus musculus [1]): > 22 µmol/kg

SMILES: Cc1cccc(N2CCN(CCCCOc3ccc4c(c3)NC(=O)CC4)CC2)c1Br
ED50 (Mus musculus [5]): > 21 µmol/kg

SMILES: Cc1cccc(N2CCN(CCCCOc3ccc4c(c3)NC(=O)CC4)CC2)c1C
ED50 [8]: > 314 µmol/kg
ED50 (Mus musculus [13]): 13.5 µmol/kg
ED50 (Mus musculus [5]): 9.1 µmol/kg

SMILES: O=C1CCc2ccc(OCCCCN3CCN(c4ccccc4[N+](=O)[O-])CC3)cc2N1
ED50 (Mus musculus [14]): > 7 µmol/kg

ED50 [2]: 2.8 µmol/kg
SMILES: Cc1c(Cl)cccc1N1CCN(CCCCOc2ccc3ccc(O)nc3c2)CC1
ED50 [8]: > 299 µmol/kg
ED50 (Mus musculus [13]): 12.6 µmol/kg
ED50 (Mus musculus [5]): 20.1 µmol/kg
Ratio [6]: 4.5

SMILES: N#Cc1ccccc1N1CCN(CCCCOc2ccc3c(c2)NC(=O)CC3)CC1
ED50 (Mus musculus [1]; read-out: ED50): > 23 µmol/kg

SMILES: O=C1CCc2ccc(OCCCCN3CCN(c4ccc(Cl)cc4)CC3)cc2N1
ED50 (Mus musculus [14]): > 8 µmol/kg

SMILES: Cc1c(F)cccc1N1CCN(CCCCOc2ccc3c(c2)NC(=O)CC3)CC1
ED50 (Mus musculus [16]): 7.2 µmol/kg

SMILES: Cc1c(N)cccc1N1CCN(CCCCOc2ccc3c(c2)NC(=O)CC3)CC1
ED50 (Mus musculus [14]): > 25 µmol/kg

ED50 [2]: 0.9 µmol/kg
SMILES: Oc1ccc2ccc(OCCCCN3CCN(c4cccc(Cl)c4Cl)CC3)cc2n1
ED50 [8]: > 287 µmol/kg
ED50 (Mus musculus [5]): > 22 µmol/kg

SMILES: Cc1c(Cl)cccc1N1CCN(CCCCOc2ccc3c(c2)NC(=O)CC3)CC1
ED50 [3]: > 299 µmol/kg
ED50 (Mus musculus [13]): 5.6 µmol/kg
ED50 (Mus musculus [5]): 3.5 µmol/kg
